# Results published in ChEMBL document CHEMBL1157262, “A pyrimidine-beta-carboline and other alkaloids from Annona foetida with antileishmanial activity” (J Nat Prod, 2006).
# How the values were obtained:
# Leishmania guyanensis = test: Antileishmanial activity against Leishmania guyanensis MHOM/BR/95/IOCL-2092 promastigotes after 24 hrs; type: functional, organism-based
# In short: (§1)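 Promastigotes grown in Schneider's Drosophila medium with 20% (v/v) heat-inactivated FCS, harvested late-log; log-phase cells at 4.0 × 10⁶ cells/mL in 96-well trays, 26 °C, 95% air/5% CO₂. Compounds in DMSO, 160–0.16 μg/mL, triplicate per concentration. Viability counted by Neubauer chamber after 24 h; IC50 = concentration inhibiting growth 50%. Pentamidine positive control.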
# Leishmania braziliensis = test: Antileishmanial activity against Leishmania braziliensis MHOM/BR/95/IOCL-2033 promastigotes after 24 hrs; type: functional, organism-based; in short: as §1
IC50 (Leishmania guyanensis),IC50 (Leishmania braziliensis),SMILES
104 µM,321 µM,COc1c(OC)c2c3c(nccc3c1OC)C(=O)c1ccccc1-2 [HOMOMOSCHATOLINE]
> 613 µM,34.8 µM,Nc1nccc(-c2nccc3c2[nH]c2ccccc23)n1 [ANNOMONTINE]
0.9 µM,2.9 µM,N=C(N)c1ccc(OCCCCCOc2ccc(C(=N)N)cc2)cc1 [PENTAMIDINE]
438 µM,253 µM,Nc1nccc(-c2nccc3c4ccccc4n(O)c23)n1

SMILES,IC50 (Leishmania guyanensis),IC50 (Leishmania braziliensis)
O=C1c2ccccc2-c2c3c(cc4ccnc1c24)OCO3 [LIRIODENINE],21.5 µM,58.5 µM
